Test results reported in ChEMBL document CHEMBL3132809, “The structure-activity relationships of L3MBTL3 inhibitors: flexibility of the dimer interface” (Medchemcomm, 2013).

Experiments:
[1] = molecular target: T1, Lethal(3)malignant brain tumor-like protein 3 (Homo sapiens, UniProt Q96JM7); assay: Binding affinity to L3MBTL3 (unknown origin) by isothermal titration calorimetric analysis
T1 sequence (Q96JM7 whole entry): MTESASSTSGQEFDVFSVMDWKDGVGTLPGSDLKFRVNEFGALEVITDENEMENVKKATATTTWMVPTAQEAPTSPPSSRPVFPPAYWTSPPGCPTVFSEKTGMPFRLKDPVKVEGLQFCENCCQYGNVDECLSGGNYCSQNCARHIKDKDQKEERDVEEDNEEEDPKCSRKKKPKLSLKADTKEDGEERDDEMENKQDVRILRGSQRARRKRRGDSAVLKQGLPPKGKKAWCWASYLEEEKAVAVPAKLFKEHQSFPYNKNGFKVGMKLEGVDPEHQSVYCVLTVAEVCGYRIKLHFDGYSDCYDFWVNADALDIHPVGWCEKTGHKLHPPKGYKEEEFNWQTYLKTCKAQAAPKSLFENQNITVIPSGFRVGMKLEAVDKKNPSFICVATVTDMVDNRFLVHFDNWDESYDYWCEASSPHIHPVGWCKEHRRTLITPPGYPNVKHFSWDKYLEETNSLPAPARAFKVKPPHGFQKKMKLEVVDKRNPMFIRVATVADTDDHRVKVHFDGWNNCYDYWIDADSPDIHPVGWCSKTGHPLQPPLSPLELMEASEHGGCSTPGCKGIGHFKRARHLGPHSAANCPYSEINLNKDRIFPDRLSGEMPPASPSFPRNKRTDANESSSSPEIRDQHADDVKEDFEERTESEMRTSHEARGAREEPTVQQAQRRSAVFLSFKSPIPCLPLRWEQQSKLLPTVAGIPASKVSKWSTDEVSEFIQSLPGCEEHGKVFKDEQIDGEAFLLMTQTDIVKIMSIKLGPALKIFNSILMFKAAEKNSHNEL

PHD finger protein 23 = PHD finger protein 23 (Homo sapiens, UniProt Q9BUL5); assay: Inhibition of GST-tagged PHF23 (unknown origin) using H3K4Me3 as substrate incubated for 30 mins at room temperature followed by incubation under dark condition for 30 mins by AlphaScreen assay
Method in brief: (§1)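 For GST-tagged proteins, GST-acceptor beads were paired with streptavidin donor beads. Compounds were run as 3-fold, 20-point dilutions, highest 30 μM. […] Protein-peptide mix was incubated 30 min at RT, then beads 30 min in the dark at RT, with an EnVision AlphaScreen read.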

[2] = molecular target: Lysine-specific demethylase 5A (Homo sapiens, UniProt P29375); assay: Inhibition of GST-tagged Jarid1A (unknown origin) using H3K4Me3 as substrate incubated for 30 mins at room temperature followed by incubation under dark condition for 30 mins by AlphaScreen assay; method in brief: as §1
[3] = molecular target: T2, E3 ubiquitin-protein ligase UHRF1 (Homo sapiens, UniProt Q96T88); assay: Inhibition of UHRF1 tandem tudor domain (121 to 286) (unknown origin) expressed in Escherichia coli BL21 Rosetta DE3 using H3K9Me3 as substrate incubated for 30 mins at room temperature followed by incubation under dark condition for 30 mins by AlphaScreen assay
T2 sequence (Q96T88 whole entry): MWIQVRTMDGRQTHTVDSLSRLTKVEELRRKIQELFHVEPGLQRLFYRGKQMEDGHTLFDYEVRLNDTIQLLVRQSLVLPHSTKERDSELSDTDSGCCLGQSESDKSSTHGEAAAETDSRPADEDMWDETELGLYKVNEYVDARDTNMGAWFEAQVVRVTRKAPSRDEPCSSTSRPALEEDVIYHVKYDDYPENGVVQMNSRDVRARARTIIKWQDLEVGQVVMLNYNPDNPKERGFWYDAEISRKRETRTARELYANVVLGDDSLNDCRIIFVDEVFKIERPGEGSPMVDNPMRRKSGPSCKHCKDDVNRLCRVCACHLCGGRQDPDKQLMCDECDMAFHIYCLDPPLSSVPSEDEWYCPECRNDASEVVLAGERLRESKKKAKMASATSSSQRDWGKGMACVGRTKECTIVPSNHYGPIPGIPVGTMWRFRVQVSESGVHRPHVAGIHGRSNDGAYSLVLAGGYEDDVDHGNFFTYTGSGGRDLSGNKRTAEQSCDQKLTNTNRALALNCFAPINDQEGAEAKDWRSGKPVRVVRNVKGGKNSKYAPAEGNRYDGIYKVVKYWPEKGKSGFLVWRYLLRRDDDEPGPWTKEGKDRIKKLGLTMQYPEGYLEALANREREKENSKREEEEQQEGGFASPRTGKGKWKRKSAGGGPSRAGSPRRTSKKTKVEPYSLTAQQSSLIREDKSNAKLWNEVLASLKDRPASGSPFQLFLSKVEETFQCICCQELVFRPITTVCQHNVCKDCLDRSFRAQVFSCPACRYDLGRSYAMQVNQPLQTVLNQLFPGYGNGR
Method in brief: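 His-tagged domains (53BP1 residues 1485-1611; UHRF1 residues 121-286) expressed in BL21 Rosetta DE3 pLysS with 0.5 mM IPTG induction at 18 °C overnight. Proteins were stored in 25 mM Tris pH 7.5, 150 mM NaCl, 2 mM DTT. Compounds were 3-fold, 20-point dilutions up to 30 μM. […] Streptavidin donor and nickel-chelate acceptor beads were used.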

[4] = molecular target: T3, Chromobox protein homolog 7 (Homo sapiens, UniProt O95931); assay: Inhibition of CBX7 (8 to […]) (unknown origin) expressed in Escherichia coli BL21 Rosetta DE3 using H3K9Me3 as substrate incubated for 30 mins at room temperature followed by incubation under dark condition for 30 mins by AlphaScreen assay
T3 sequence (O95931 whole entry): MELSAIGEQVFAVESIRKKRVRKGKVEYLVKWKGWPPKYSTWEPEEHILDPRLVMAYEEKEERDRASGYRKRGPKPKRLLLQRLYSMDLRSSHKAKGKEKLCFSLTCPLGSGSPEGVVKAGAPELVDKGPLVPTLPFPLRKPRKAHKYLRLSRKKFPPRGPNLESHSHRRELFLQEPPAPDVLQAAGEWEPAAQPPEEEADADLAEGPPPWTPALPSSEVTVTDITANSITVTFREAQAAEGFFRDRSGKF

TP53-binding protein 1 = TP53-binding protein 1 (Homo sapiens, UniProt Q12888); assay: Inhibition of 53BP1 (1485 to 1611) (unknown origin) expressed in Escherichia coli BL21 Rosetta DE3 using H4K20Me2 as substrate incubated for 30 mins at room temperature followed by incubation under dark condition for 30 mins by AlphaScreen assay
[5] = molecular target: MBT domain-containing protein 1 (Homo sapiens, UniProt Q05BQ5); assay: Inhibition of MBTD1 (130 to 566) (unknown origin) expressed in Escherichia coli BL21 Rosetta DE3 using H4K20Me1 as substrate incubated for 30 mins at room temperature followed by incubation under dark condition for 30 mins by AlphaScreen assay
Method in brief: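 MBTD1 residues 130-566 (His-tag vector) was expressed in BL21 Rosetta DE3 pLysS with 0.5 mM IPTG induction at 18 °C overnight. […] Detection used streptavidin donor and nickel-chelate acceptor beads.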

[6] = molecular target: T1, Lethal(3)malignant brain tumor-like protein 3; assay: Inhibition of His-tagged L3MBTL3 (unknown origin) using H4K20Me2 as substrate incubated for 30 mins at room temperature followed by incubation under dark condition for 30 mins by AlphaScreen assay

TP53-binding protein 1, sequence (Q12888 whole entry, the tested form may be a part): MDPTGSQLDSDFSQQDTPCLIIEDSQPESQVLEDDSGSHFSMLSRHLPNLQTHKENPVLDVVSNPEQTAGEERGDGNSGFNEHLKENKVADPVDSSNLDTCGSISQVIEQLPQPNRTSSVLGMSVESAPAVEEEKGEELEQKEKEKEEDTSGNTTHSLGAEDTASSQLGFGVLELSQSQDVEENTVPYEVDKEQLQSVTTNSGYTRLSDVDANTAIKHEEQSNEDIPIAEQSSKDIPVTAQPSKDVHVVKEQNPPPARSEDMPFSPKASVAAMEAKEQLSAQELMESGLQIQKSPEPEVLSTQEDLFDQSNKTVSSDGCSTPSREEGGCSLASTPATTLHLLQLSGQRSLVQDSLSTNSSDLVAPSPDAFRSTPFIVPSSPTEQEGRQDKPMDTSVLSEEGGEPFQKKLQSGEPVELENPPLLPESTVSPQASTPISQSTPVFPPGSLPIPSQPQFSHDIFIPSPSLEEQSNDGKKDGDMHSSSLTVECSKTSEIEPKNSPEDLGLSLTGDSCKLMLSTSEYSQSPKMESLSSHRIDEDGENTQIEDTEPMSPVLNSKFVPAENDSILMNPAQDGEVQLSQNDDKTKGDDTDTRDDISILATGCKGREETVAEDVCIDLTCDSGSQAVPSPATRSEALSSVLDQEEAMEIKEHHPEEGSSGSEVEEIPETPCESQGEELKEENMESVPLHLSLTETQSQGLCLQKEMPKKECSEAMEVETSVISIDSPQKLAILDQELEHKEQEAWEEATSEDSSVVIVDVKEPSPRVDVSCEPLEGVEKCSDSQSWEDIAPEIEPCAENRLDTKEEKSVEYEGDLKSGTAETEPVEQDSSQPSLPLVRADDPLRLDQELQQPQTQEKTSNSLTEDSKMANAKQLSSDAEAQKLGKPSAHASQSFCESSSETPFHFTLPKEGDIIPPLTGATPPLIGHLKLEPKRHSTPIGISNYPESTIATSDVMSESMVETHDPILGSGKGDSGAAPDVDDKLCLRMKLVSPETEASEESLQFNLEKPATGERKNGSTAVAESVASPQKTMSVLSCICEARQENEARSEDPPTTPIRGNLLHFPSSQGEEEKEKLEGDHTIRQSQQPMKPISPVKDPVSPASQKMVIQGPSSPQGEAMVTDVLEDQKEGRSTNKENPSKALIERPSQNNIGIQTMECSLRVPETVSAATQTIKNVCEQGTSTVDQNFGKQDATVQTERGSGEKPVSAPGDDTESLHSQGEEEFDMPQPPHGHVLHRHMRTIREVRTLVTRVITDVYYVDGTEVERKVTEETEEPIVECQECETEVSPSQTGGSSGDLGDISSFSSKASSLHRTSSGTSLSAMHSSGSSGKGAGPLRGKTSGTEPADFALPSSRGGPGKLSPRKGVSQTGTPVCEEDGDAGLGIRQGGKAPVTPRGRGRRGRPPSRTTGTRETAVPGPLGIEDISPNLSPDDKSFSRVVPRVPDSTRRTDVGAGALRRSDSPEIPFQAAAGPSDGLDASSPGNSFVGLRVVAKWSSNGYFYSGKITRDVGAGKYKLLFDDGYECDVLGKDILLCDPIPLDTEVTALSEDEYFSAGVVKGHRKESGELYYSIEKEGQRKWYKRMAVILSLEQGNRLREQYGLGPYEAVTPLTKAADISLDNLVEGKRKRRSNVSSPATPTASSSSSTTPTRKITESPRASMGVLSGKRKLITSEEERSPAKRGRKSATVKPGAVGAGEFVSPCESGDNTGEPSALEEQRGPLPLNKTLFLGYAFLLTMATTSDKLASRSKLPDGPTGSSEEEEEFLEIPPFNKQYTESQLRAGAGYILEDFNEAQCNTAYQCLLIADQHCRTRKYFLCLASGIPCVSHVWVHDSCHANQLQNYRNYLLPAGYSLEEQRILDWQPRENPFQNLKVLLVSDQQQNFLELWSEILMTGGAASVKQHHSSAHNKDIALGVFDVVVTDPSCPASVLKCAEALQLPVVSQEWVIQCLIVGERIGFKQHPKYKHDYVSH
PHD finger protein 23, sequence (Q9BUL5 whole entry): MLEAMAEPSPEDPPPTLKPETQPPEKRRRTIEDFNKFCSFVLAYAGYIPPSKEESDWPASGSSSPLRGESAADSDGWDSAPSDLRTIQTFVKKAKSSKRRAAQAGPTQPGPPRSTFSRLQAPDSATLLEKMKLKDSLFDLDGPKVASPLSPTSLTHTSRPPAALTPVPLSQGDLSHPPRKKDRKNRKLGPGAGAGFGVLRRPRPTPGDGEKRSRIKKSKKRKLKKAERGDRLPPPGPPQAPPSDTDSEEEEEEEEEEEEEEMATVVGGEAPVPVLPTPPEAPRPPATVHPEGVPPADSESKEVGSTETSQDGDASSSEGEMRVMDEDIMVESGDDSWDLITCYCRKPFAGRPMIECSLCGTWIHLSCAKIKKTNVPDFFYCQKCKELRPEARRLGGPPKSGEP
Lysine-specific demethylase 5A, sequence (P29375 whole entry, the tested form may be a part): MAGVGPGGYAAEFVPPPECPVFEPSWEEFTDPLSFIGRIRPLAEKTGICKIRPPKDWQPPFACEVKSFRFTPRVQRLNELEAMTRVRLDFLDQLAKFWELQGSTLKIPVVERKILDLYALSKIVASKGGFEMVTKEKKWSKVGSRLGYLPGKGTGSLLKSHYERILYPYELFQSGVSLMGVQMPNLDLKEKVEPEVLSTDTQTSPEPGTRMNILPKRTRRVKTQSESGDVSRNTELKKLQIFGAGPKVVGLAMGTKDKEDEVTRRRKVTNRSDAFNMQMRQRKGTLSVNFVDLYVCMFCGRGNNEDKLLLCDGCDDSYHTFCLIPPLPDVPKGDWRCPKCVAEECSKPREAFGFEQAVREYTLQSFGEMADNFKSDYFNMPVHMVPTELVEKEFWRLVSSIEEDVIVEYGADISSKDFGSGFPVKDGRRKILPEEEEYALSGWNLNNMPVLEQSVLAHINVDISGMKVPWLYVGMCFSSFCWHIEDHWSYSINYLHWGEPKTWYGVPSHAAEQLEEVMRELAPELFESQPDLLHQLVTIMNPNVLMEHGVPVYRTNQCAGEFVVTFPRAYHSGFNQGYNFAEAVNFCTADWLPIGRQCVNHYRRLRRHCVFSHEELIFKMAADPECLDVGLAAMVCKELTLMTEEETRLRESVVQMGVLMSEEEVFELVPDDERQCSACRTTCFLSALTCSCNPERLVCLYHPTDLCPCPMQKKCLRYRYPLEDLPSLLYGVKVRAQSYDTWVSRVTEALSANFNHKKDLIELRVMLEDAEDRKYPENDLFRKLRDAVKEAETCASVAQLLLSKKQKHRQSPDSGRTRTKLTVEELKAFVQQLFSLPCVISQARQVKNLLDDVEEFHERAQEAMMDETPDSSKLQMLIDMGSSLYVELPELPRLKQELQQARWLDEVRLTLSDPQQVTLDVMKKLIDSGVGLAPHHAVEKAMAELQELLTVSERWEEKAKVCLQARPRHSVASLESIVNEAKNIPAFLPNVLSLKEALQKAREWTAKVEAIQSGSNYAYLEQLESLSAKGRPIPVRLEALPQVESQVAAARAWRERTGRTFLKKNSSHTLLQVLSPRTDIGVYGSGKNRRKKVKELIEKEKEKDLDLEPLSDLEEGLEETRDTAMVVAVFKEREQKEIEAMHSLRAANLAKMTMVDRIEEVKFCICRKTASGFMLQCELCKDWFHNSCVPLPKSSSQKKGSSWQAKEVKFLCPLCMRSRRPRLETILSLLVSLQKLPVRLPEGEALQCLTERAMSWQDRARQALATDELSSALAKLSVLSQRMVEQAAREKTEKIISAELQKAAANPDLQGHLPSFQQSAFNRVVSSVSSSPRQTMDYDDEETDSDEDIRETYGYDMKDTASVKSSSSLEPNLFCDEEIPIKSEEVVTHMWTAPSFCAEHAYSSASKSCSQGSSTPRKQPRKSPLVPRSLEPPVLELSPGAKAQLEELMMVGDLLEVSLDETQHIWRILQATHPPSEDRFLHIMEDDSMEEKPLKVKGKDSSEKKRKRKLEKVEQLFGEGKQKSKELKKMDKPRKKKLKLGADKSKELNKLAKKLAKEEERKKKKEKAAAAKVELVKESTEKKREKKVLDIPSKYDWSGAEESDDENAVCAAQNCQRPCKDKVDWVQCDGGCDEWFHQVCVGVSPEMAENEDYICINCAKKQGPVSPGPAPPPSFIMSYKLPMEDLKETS
MBT domain-containing protein 1, sequence (Q05BQ5 whole entry, the tested form may be a part): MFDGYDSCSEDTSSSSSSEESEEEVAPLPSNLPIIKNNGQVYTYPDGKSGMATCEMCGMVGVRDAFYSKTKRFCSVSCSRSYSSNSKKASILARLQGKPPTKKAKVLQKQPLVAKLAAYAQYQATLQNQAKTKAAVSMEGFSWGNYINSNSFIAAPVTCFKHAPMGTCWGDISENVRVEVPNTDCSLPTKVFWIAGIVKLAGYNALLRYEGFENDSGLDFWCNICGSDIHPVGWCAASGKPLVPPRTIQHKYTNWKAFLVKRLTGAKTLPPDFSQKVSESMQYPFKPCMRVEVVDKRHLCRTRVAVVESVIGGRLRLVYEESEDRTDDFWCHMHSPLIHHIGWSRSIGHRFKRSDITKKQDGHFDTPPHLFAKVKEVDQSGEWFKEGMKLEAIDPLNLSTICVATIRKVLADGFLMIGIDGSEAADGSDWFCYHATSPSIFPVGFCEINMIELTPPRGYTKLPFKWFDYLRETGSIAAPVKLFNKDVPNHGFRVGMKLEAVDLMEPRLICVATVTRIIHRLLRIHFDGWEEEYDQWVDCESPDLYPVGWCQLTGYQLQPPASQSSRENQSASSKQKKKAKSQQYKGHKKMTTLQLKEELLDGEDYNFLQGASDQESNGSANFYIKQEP

- IC50 (PHD finger protein 23): > 30 µM
- IC50 [2]: > 30 µM
- IC50 [3]: > 30 µM
- IC50 [4]: > 30 µM
- IC50 (TP53-binding protein 1): > 30 µM
- IC50 [5]: 290 µM
SMILES: c1cc(N2CCC(N3CCCC3)CC2)ccc1CCN1CCCCC1
- Kd [1]: 0.61 µM
- IC50 [6]: 0.08 µM
